The list is not random: actives were taken first. Their share in the collection is about 3.8%.
hERG protect = compounds protecting human hERG from proarrhythmic drug block. Q12809. CHO-hERG, FluxOR thallium flux, dofetilide IC70 present. activation (rescue from dofetilide block), less the hit threshold, % at 10 µM. 310,000 tested, 0.51% active;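 active means activation above the mean of controls blocked by dofetilide plus 5 SD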;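 further: thallium influx through hERG after potassium depolarization seen as dye fluorescence rise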
KCNQ1 inh = human KCNQ1 channel inhibition; B-score at 10 µM; CHO-K1 KCNQ1, FluxOR thallium flux fluorescence; stronger effect = higher value; 310,000 tested, 1.3% active;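 active means compounds whose thallium flux B-score, printed positive for inhibition, exceeds three library SD while starting fluorescence stays within three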;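 further: channel opened by potassium depolarization with thallium stimulus after 20 min compound exposure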
KCNQ1 pot = human KCNQ1 channel potentiation or activation | P51787 | CHO-K1 KCNQ1, thallium flux FluxOR fluorescence; stronger effect = higher value | B-score at 10 µM | 310,000 tested, 0.35% active;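 active means fluorescence ratio B-score, a plate-corrected score, at least three library SD, with initial intensity B-score within 5 SD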
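Material: CHO-K1 cells stably expressing KCNQ1. Medium: assay buffer for compound exposure, DMSO matched across wells. Reagent: K+/Tl+ depolarizing stimulus. Compound dosing: single-concentration screen. Times: 37 °C overnight plating, 90-min dark dye load, 20-min compound pretreatment. Technique: FluxOR Tl+ flux fluorescence.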
KCNK3 inh = human KCNK3 channel inhibition, primary screen; CHO-KCNK3 thallium flux, FluxOR fluorescence; stronger effect = lower value; B-score at 10 µM; 340,000 tested, 0.84% active;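 active means B-score under library mean minus 4 SD, starting fluorescence ratio at most library mean plus 5 SD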;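 further: more negative B-score means stronger inhibition of thallium flux through KCNK3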
KCNK9 inh = human KCNK9 channel inhibition. HEK293 KCNK9, FluxOR thallium flux fluorescence; stronger effect = lower value. 310,000 tested, 1.2% active. Q9NPC2. B-score at 10 µM. AID 488922;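 active means ratio B-score over 3 SD below the library mean, with starting fluorescence within 5 SD of its mean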;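 further: negative B-score means less thallium flux so channel inhibition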
Kir21 block = Kir2.1 (mouse) channel inhibition | P35561 | HEK293-Kir2.1, FluxOR thallium flux fluorescence; stronger effect = lower value | B-score at 10 µM | 310,000 tested, 0.85% active;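 active means fluorescence ratio B-score at or below minus 3 SD of library scores, with starting-brightness B-score within 2 SD, cut at about -4.2 in these data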;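 further: channel flux triggered by added potassium and thallium sulfate stimulus; B-score of peak minus minimum fluorescence over baseline after thallium stimulus; more negative B-score means stronger Kir2.1 block with less thallium influx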
Target sequence (P35561 whole entry, looked up): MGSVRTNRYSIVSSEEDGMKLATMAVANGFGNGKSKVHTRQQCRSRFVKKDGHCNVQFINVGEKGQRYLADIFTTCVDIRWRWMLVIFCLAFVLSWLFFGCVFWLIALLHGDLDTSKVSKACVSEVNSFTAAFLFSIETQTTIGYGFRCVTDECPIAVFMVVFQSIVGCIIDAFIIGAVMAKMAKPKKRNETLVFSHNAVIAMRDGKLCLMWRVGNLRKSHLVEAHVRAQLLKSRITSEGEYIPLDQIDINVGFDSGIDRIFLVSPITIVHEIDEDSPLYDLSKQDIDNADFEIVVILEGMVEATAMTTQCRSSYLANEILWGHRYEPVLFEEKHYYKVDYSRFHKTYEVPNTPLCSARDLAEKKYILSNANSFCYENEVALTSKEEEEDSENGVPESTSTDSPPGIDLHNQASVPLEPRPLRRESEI
KCNK9 block conf = human KCNK9 inhibitor confirmation. shares compounds with KCNK9 inh. HEK293 KCNK9 cells, FluxOR thallium flux fluorescence. inhibition, % at 10 µM. 4,900 tested, 43% active. AID 492992;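 active means thallium signal inhibited by more than 5 SD of the compound-free buffer control wells, on both duplicate plates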;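 further: 0% = assay buffer control wells without compound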
Kir2-1 spec = tests whether KCNK9 modulators also affect mouse Kir2.1. shares compounds with KCNK9 inh. Kir2.1 cells, FluxOR thallium flux fluorescence. inhibition, % at 10 µM. 4,900 tested, 4% active. AID 492993;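 active means thallium signal drop more than 5 SD beyond the mean of the no-compound control wells, seen in both duplicate plates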;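 further: signal is fluorescence rise after thallium addition divided by baseline fluorescence; plate controls were assay buffer only for no effect and full block by chlorpromazine control for full effect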
HEK293 Tl ctr = second check of KCNK9 modulator effects in non-induced HEK293 cells | shares compounds with KCNK9 inh | FluxOR thallium flux | inhibition, % at 10 µM | 4,900 tested, 40% active | AID 492997;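 active means thallium signal drop beyond 5 SD of the untreated control mean, on both duplicate plates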;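 further: plate controls were buffer only IC0 wells for no effect and SID17386958 at its maximal inhibitory level for full effect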
* = called active by the depositor; i = inactive; · = no result given.

SMILES	hERG protect	KCNQ1 inh	KCNQ1 pot	KCNK3 inh	KCNK9 inh	Kir21 block	KCNK9 block conf	Kir2-1 spec	HEK293 Tl ctr
COc1ccc(Oc2nc(C)cc(C)c2S(C)(=O)=O)cc1	-10	i	i	i	i	0.04	·	·	·
O=C(COc1ccccc1F)Nc1cc(S(=O)(=O)Nc2cccc(Cl)c2)ccc1O	·	·	·	i	·	·	·	·	·
COc1cc(C2=NOC(C(=O)NCc3cccnc3)C2)cc(OC)c1OC (centres undefined)	-2	i	i	i	-8.6*	-0.17	26%*	i	i
CCC(=O)N1c2ccc(S(=O)(=O)N3CCN(c4cc(C)ccc4C)CC3)cc2CC1C (centres undefined)	-9	i	i	i	i	1.7	i	i	i
CCOC(=O)NC1=NCC(C)(C)S1	·	·	·	i	·	·	·	·	·
CCCCC[C@@H]1C=C(C(=O)O)[C@H](c2ccc(OC)c(OC)c2)N1S(=O)(=O)c1ccc(C)cc1	·	·	·	i	·	·	·	·	·
COC(=O)C1Cc2ccccc2CN1C(=O)CCl (centres undefined)	-7	i	i	i	i	0.46	·	·	·
CCN(CC)c1ccc(S(=O)(=O)N2CCOCC2)cc1NC(=O)CN1CCc2ccccc2C1	-3	i	i	i	-10*	1.2	51%*	i	i
O=C(O)C(Cc1ccccc1)N1C(=O)/C(=C/c2cccs2)SC1=S (centres undefined)	·	·	·	i	·	·	·	·	·
O=C(NCCc1ccccn1)c1cc2ccccc2o1	-3	i	i	i	i	2.4	·	·	·
Cc1nc(Nc2ccc(Cl)cc2Cl)sc1C(=O)Nc1ccccc1	-6	i	i	i	i	-0.52	i	i	i
CN(Cc1ccccc1)C(=O)COc1ccc(Br)cc1Cl	-13	i	i	i	-12*	0.01	37%*	i	30%*
Cc1cccc(N2CCN(Cc3nc(-c4ccccc4Cl)oc3C)CC2)n1	-13	i	i	i	i	0.55	i	i	i
Cc1c(/C=N/NC(=O)c2ccc(O)cc2)c2ccccn2c1C(=O)c1ccc(F)cc1	-7	i	i	i	i	0.05	·	·	·
COc1ccc(S(=O)(=O)N2CCOCC2)cc1NC(=O)c1ccccc1C	-7	i	i	i	i	0.53	·	·	·
Cc1cccc(C)c1OCC(O)CN1CCN(c2ccccc2)CC1 (centres undefined)	-16	i	i	i	i	0.56	i	i	i
O=C(c1cc(F)c(F)cc1Cl)N1CCCc2ccccc21	-7	i	i	i	i	-3.2	·	·	·
CCN(c1ccc(NC(=O)CSCc2c(C)noc2C)cc1)C(C)C	·	·	·	i	·	·	·	·	·
Oc1oc(-c2ccccc2)nc1C=Nc1cccc2ccccc12	0	i	i	i	-9.9*	-1.1	i	i	45%*
COc1ccc(C(=O)C(Sc2nnc(C)c(=O)[nH]2)c2ccc(OC)cc2)cc1 (centres undefined)	-14	i	i	i	i	0.53	·	·	·
CN(C)C1=NC[C@H](Cc2ccccc2)N1CC1CCCC1	·	·	·	i	·	·	·	·	·
COc1ccc2c(c1)CCC/C2=N/OC(=O)c1ccccc1OC	-10	i	i	i	-12*	0.37	62%*	i	i
CN(Cc1ccc2ccccc2c1)C(=O)c1ccc(C(F)(F)F)cc1	-8	i	i	i	i	0.18	i	i	38%*
CCC(=O)N(CCC(c1ccc(C)cc1)c1ccco1)Cc1ccco1 (centres undefined)	-12	i	i	i	-16*	-2.7	68%*	i	46%*
CCc1nn(CC(=O)Nc2ccc(Br)c(C)c2)c(=N)s1	-7	i	i	i	i	0.67	·	·	·
SMILES	hERG protect	KCNQ1 inh	KCNQ1 pot	KCNK3 inh	KCNK9 inh	Kir21 block	KCNK9 block conf	Kir2-1 spec	HEK293 Tl ctr
O=[N+]([O-])c1cc(/C=N/O)ccc1Oc1cccc(Cl)c1	-14	i	i	i	-10*	0.34	41%*	i	25%*
CC(/C=N/n1c(-c2cc(C)[nH]n2)n[nH]c1=S)=C\c1ccco1	-7	i	i	i	i	0.07	·	·	·
Cc1ccc(Cn2c(SCC(=O)N/N=C/c3ccc(C)o3)nc3ccccc32)cc1	-15	i	i	i	-21*	1.7	55%*	i	41%*
COc1ccc(C(=O)c2c(C)c3ccccc3n2CC(O)CNC(C)C)cc1 (centres undefined)	-12	i	i	i	i	-4.1	·	·	·
Cc1ccc(SCC(=O)O/N=C(\N)c2cccc([N+](=O)[O-])c2)cc1	-8	i	i	i	i	0.04	i	i	28%*
OC[C@@H]1[C@@H](c2ccc(F)cc2)C(c2cccc(Cl)c2)=NN1c1ccccc1	·	·	·	i	·	·	·	·	·
O=C(NNC(=S)Nc1ccc(Cl)c(Cl)c1)c1cccc([N+](=O)[O-])c1	-26	11*	i	i	i	-1.4	i	i	i
Cc1c(C(=O)c2ccc(Cl)cc2Cl)cnc2cc3c(cc12)OCO3	-11	i	i	i	-16*	1.6	62%*	i	30%*
Cc1noc(C)c1CSCC(=O)N(C)CC(=O)Nc1ccc(Cl)c(C(F)(F)F)c1	-15	i	i	i	-10*	0.65	52%*	i	24%*
COc1ccccc1C(=O)N/N=C/C(C)=C/c1ccccc1	-6	i	i	i	-10*	-0.12	48%*	i	30%*
O=c1c2ccccc2cnn1Cc1n[nH]c(=S)n1-c1ccccc1	-9	i	i	i	i	-1.8	·	·	·
COc1ccc(CCNC(=O)c2c(O)c3ccccc3n(C)c2=O)cc1	-8	i	i	i	i	0.85	i	i	i
COC(=O)c1cc2sc(Cl)cc2n1CC(=O)Nc1cccc(SC)c1	-4	i	i	i	-10*	0.3	48%*	i	32%*
CCOC(=O)C1CCCN(C(=O)Nc2ccccc2)C1 (centres undefined)	-8	i	i	i	i	-0.25	·	·	·

Screening data: PubChem, Johns Hopkins Ion Channel Center
